b-catenin transl: modulators of beta-catenin nuclear translocation. AID 1665. HeLa beta-catenin nuclear translocation, immunofluorescence imaging. 190,000 compounds, 0.3% hits. nuclear translocation activity, % at 5 µM;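 active = nuclear translocation activity above 50% at 5 µM, with a well cell count of 50 or more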;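 also: per-cell ratio of nuclear to cytoplasmic median beta-catenin stain intensity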
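assay system = human HeLa cells, endogenous beta-catenin | times = compound treatment 24 h, 37°C, 5% CO2 | detection = Anti-beta-catenin immunofluorescence on PFA-fixed, Triton-permeabilized cells, DAPI nuclei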
MT stabilize HCS: microtubule stabilization, imaging screen | HeLa tubulin immunostaining HCS, 24 h; share of cells brighter than vehicle mean+2SD | % tubulin-high responders, % at 10 µM | 200,000 compounds, 0.83% hits | AID 2205;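 active = plate Z-score above 3 for both tubulin-high and condensed-nucleus cell shares, with cell loss under 80%, at 10 µM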;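 also: anti alpha tubulin signal scored within the nucleus-defined area of each cell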
BaF3 parental: reduces parental Ba/F3 cell viability, JAK2V617F counter-screen. 220,000 compounds, 1.1% hits. CellTiter-Glo ATP luminescence. inhibition, % at 5.6 µM;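 active = inhibition above a per-campaign cutoff, the mean inhibition of all tested compounds plus 3 SD, cut at about 27% in these data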
KLF5 inh: inhibitors of KLF5 expression. 290,000 compounds, 0.23% hits. AID 1700. DLD-1 KLF5 promoter-luciferase reporter, luminescence. inhibition, % at 5 µM;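 active = inhibition above a per-plate limit of that plate's mean compound inhibition plus 3 SD, cut at about 60% in these data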;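 also: higher means less KLF5 promoter-driven luciferase light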
Ba/F3 V617F tox: lowers viability of Ba/F3 cells expressing EpoR and JAK2V617F | ATP luminescence | inhibition, % at 5.6 µM | 220,000 compounds, 1.1% hits;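 active = inhibition above the campaign mean plus 3 SD over all tested compounds, cut at about 24% in these data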;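 also: cytokine-independent growth of Ba/F3 cells driven by EpoR plus mutant JAK2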
IEC-6 tox: IEC-6 cytotoxicity, counter-screen for KLF5 inhibitors | luminescence viability | inhibition, % at 5 µM | 290,000 compounds, 0.78% hits | AID 1825
IEC-6 tox confirm: IEC-6 cytotoxicity, confirmation assay | shares compounds with IEC-6 tox | IEC-6 rat intestinal epithelial viability, luminescence | inhibition, % at 5 µM | 1,900 compounds, 63% hits
Hits are given with their value; . = inactive; / = no result given. Hits are enriched below; roughly 2.1% of the tested compounds scored in any of these assays. Rule as the data show it, unless noted: active = inhibition above about 22%; inactive = the rest.

SMILES | b-catenin transl | MT stabilize HCS | BaF3 parental | KLF5 inh | Ba/F3 V617F tox | IEC-6 tox | IEC-6 tox confirm
O=Cc1cc(-c2ccccc2)[nH]c1-c1ccccc1 | / | / | / | . | / | . | /
COc1ccc(C(=O)c2ccc(OC)c(N)c2)cc1N | / | 34 | 81 | . | 81 | 76 | 61
Cc1cccc(OCc2nnc(SCC(=O)O)n2Cc2ccccc2)c1 | . | . | . | . | . | . | /
Nc1nn(-c2ccccc2)c(N)c1N=Nc1ccccc1 | 89.2 | 21.6 | 64.3 | . | 64.3 | 34.2 | 40.2
COc1ccc2c(c1)C(c1ccc(N3CCOCC3)cc1)=NNC(c1cccnc1)=N2 | . | . | . | . | . | . | /
O=C(Nc1nnc(SCc2ccc(F)cc2)s1)c1cccnc1Cl | . | . | . | . | . | . | /
CCc1ccc(NC(=O)c2nc(S(=O)(=O)Cc3ccccc3)ncc2Cl)cc1 | / | / | / | . | / | 88.0 | .
Cc1cc(C(F)(F)F)nc(CCNC(=O)C2CCC(=O)N(Cc3cccc(F)c3)C2)n1 (configuration not stated) | / | / | / | . | / | . | /
COc1ccc(NC(=O)N2CCN(c3cccc(C(F)(F)F)c3)CC2)cc1 | . | . | . | . | . | 24 | .
COc1ccc(-c2csc3ncn(CC(=O)N4CCOCC4)c(=O)c23)cc1 | . | . | . | . | . | . | /
CC(=O)c1cccc(NS(=O)(=O)c2cc(-c3cnc(C4CC4)o3)ccc2C)c1 | / | / | / | . | / | 41 | 31
Cc1nc2c(oc3ccc(Cl)cc32)c(=O)[nH]1 | . | / | . | . | . | . | /
CC(=O)Nc1ccc(N/C(=N\S(=O)(=O)c2ccccc2)c2ccccc2)cc1 | / | / | / | . | / | . | /
O=C(NC1CCCC1)c1sc(=S)n2c1[nH]c(=O)c1ccccc12 | . | . | . | . | . | . | /
COCCOC(=O)c1[nH]c2c(c1C)C(=O)CC(c1ccccc1)C2 (configuration not stated) | 95.2 | 25.1 | 74.9 | . | 73.9 | 83.5 | 56.0
CCOc1cccc(-c2nnc3n2N=C(c2cc(OC)ccc2OC)CS3)c1 | . | 29 | 81 | . | 80 | 58 | 52
CCn1c(C)c(C)c2cc(C(=O)N3CCc4ccccc4C3)ccc21 | / | / | / | . | / | 46 | 30
Cc1ccc(C(=O)Nc2ncc(Cc3ccccc3)s2)o1 | . | . | 79 | . | 81 | 51 | 40
COCCOC(=O)c1[nH]c2c(c1C)C(=O)CC(c1cc(OC)c(OC)c(OC)c1)C2 (configuration not stated) | / | / | / | . | / | . | /
Cc1cccc(C(=O)NCC(=O)N2CC(=O)Nc3ccccc32)c1 | . | . | . | . | . | . | /
O=C(O)c1ccccc1C(=O)c1ccc(-c2ccccc2)cc1 | / | / | / | . | / | . | /
Cc1nc2ccc(NC(=O)c3ccc([N+](=O)[O-])cc3)cc2[nH]1 | / | / | / | . | / | . | /
CCN(CC)CCn1c2ccccc2c2nc3ccc([N+](=O)[O-])cc3cc21 | . | / | 76 | . | 78 | 36 | 32
Cc1ccc(C)c(S(=O)(=O)N2CCN(C(=O)C(C)Sc3ccccc3)CC2)c1 (configuration not stated) | / | / | / | . | / | . | /
CCOC(=O)Cn1c(S(=O)(=O)Cc2cccc(F)c2)nc(-c2ccccc2)c1-c1ccccc1 | . | . | . | . | . | 23 | .
SMILES | b-catenin transl | MT stabilize HCS | BaF3 parental | KLF5 inh | Ba/F3 V617F tox | IEC-6 tox | IEC-6 tox confirm
COc1ccccc1CC(=O)Nc1cccc(S(=O)(=O)N2CCOCC2)c1 | / | / | / | . | / | . | /
CCS(=O)(=O)c1ncc(Cl)c(C(=O)Nc2ccc(S(=O)(=O)N3CCC(C)CC3)cc2)n1 | / | / | / | . | / | 95.9 | .
O=C(Nc1cccc2ncccc12)c1ccc([N+](=O)[O-])o1 | / | / | / | . | / | 98 | 24
Cc1ccc(C(=O)CSC2=C(C#N)C(c3ccco3)C3=C(CCCC3=O)N2)cc1 (configuration not stated) | 129.7 | 20.4 | . | . | . | 45.1 | 52.0
Cc1nnc(N/N=C/c2cc(C)n(-c3ccc(F)cc3)c2C)n1N | . | . | . | . | . | 99.4 | .
CCOC(=O)c1ccc(NC(=O)Nc2ccon2)cc1 | 93 | / | 88 | . | 88 | 87 | 65
O=C(c1cc(COc2cccc3cnccc23)on1)N1CCCC(CCCO)C1 (configuration not stated) | / | / | / | . | / | 23 | 25
N#Cc1nccnc1S(=O)(=O)c1cccs1 | . | / | 35 | . | 92 | 40 | 82
COc1cc(C(=O)Nc2ccccc2C(=O)Nc2ccccn2)cc(OC)c1OC | / | / | / | . | / | 33 | .
COc1ccc(C2c3cc(OC)c(OC)cc3CCN2S(C)(=O)=O)cc1OC (configuration not stated) | . | . | 57.5 | . | 75.5 | 36.4 | .
COc1cc(NS(=O)(=O)c2ccc(C)cc2)c2ncccc2c1 | . | . | . | . | . | 79.3 | 74.3
c1ccc2c(-c3csc(-c4ccncc4)n3)c[nH]c2c1 | . | . | . | . | . | 82.0 | 92.8
C/C(=N\NC(=O)CN1CCCCC1)c1ccccc1O | / | / | / | . | / | 41.8 | .
CCc1ccc(S(=O)(=O)/N=C2\C=CC(=O)c3ccccc32)cc1 | . | . | . | . | . | . | /
COc1cccc(C2=CC(c3ccccc3)n3nnnc3N2)c1 (configuration not stated) | / | 32 | . | . | . | 28 | 32
CCOc1ccc(/C=N/NC(=O)c2cc3c(OC)cc(OC)c(OC)c3[nH]2)cc1 | / | / | / | . | / | . | /
Cc1n(Cc2ccccc2)c2cc([N+](=O)[O-])ccc2[n+]1Cc1ccccc1 | / | / | / | . | / | . | /
COc1ccccc1N1CCN(CCCn2c(=S)[nH]c3ccccc3c2=O)CC1 | / | / | / | . | / | . | /
COc1cccc(OCc2cc(/C=N/Nc3ccc(C(=O)O)cc3)ccc2OC)c1 | . | / | . | . | . | 28.4 | 55.3
COc1cc(/C=N/Nc2nc(C)nc3c2cnn3-c2ccccc2)ccc1O | 63.3 | 15.8 | 51.4 | . | 45.5 | 31.6 | .
CC(=O)Nc1cc(-c2nc3ccccc3o2)ccc1Cl | / | / | / | . | / | . | /
CC(=O)/C(C#N)=C1\NC(=O)C(Cc2ccc(C)c(C)c2)S1 (configuration not stated) | . | . | . | . | . | 78 | 50
CC1(C)c2ssc(=S)c2-c2ccccc2N1C(=O)c1ccco1 | . | . | . | . | . | . | /
COC(=O)CC1COc2ccccc2N1S(=O)(=O)c1ccc(OC)cc1 (configuration not stated) | / | / | / | . | / | 31.2 | .
FC(F)(F)c1cccc(-n2cc(-c3ccccc3)[nH]c2=S)c1 | / | / | / | . | / | . | /
SMILES | b-catenin transl | MT stabilize HCS | BaF3 parental | KLF5 inh | Ba/F3 V617F tox | IEC-6 tox | IEC-6 tox confirm
Cc1ccc(-n2c(=O)c(C#N)cc3c(=O)n4ccccc4nc32)cc1 | . | . | . | . | . | . | /
O=S(=O)(/C(=C/c1ccc(C(F)(F)F)cc1)c1nc2ccccc2[nH]1)c1ccccc1 | . | . | . | . | 42.2 | 53.1 | 48.5
O=c1c2[nH]c3ccccc3c2ncn1CCC1=CCCCC1 | . | . | . | . | . | . | /
COc1ccc(C(c2c(O)ccc3ccccc23)N2CCOCC2)c(OC)c1 (configuration not stated) | . | . | . | . | . | 35 | .
Cc1ccn2c(C(=O)CSc3ccccc3Cl)c(C)nc2c1 | . | . | . | . | . | 40 | 38
C/C(=N\NC(=O)c1cc(C)nc2ccccc12)c1cccs1 | . | / | . | . | . | 28.9 | .
Cc1cc(NC2CCCCC2)nc2ccccc12 | . | . | . | . | . | . | /
CC(=O)N1CC(C)Oc2ccc(S(=O)(=O)NC(CC(=O)O)c3ccc(C)cc3C)cc21 (configuration not stated) | / | / | / | . | / | . | /

Assay outcomes (PubChem BioAssay)
